Test results from ChEMBL document CHEMBL1125562, “Antimitotic agents: ring analogues and derivatives of ethyl [(S)-5-amino-1,2-dihydro-2-methyl-3-phenylpyrido[3,4-b]pyrazin-7-yl]carbamate” (J Med Chem, 1992).

Experiments:
L1210 [1] = experiment: Concentration that causes a mitotic index (number of cells in mitosis divided by total cells) of 0.5 for cultured lymphoid leukemia L1210 cells during an exposure period of 12 h; type: functional, Mus musculus
Procedure, shortened: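 Mouse lymphoid leukemia L1210 cells in culture, exposed to agent for 12 h. Mitotic index is cells in mitosis over total cells. Value is the nanomolar concentration giving an index of 0.5.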

Mus musculus [2] = experiment: Compound was evaluated in vivo for antileukemic activity by calculating Percent increase in life span at dose of 30 mg/kg; type: functional
Procedure, shortened: (§1)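 NCI protocols. CD2F1 mice were implanted ip with 10⁶ lymphocytic leukemia P388 cells 24 h before treatment. Drug was given ip daily on days 1–5, or as a single day-1 dose where footnoted. The read-out was percent increase in lifespan.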

L1210 [3] = experiment: Concentration that inhibits proliferation of cultured lymphoid leukemia L1210 cells to 50% control growth during 48 h; type: functional, cell-based; conditions: Mus musculus, L1210, 48 h
Procedure, shortened: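 L1210 lymphoid leukemia cells in culture, exposed to agent for 48 h. Proliferation is measured against untreated control growth. Value is the nanomolar concentration holding growth to 50% of control.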

Mus musculus [4] = experiment: Compound was evaluated in vivo for antileukemic activity by calculating Percent increase in life span at dose of 75 mg/kg; type: functional; procedure, shortened: as §1
Mus musculus [5] = experiment: Compound was evaluated in vivo for antileukemic activity by calculating Percent increase in life span at dose of 24 mg/kg; type: functional; procedure, shortened: as §1
Mus musculus [6] = experiment: Compound was evaluated in vivo for antileukemic activity by calculating Percent increase in life span at dose of 8 mg/kg; type: functional; procedure, shortened: as §1
Mus musculus [7] = experiment: Compound was evaluated in vivo for antileukemic activity by calculating Percent increase in life span at dose of 200 mg/kg; type: functional; procedure, shortened: as §1
Mus musculus [8] = experiment: Compound was evaluated in vivo for antileukemic activity by calculating Percent increase in life span at dose of 70 mg/kg; type: functional; procedure, shortened: as §1
Mus musculus [9] = experiment: Compound was evaluated in vivo for antileukemic activity by calculating Percent increase in life span at dose of 1 mg/kg; type: functional; procedure, shortened: as §1
Mus musculus [10] = experiment: Compound was evaluated in vivo for antileukemic activity by calculating Percent increase in life span at dose of 0.5 mg/kg; type: functional; procedure, shortened: as §1
Mus musculus [11] = experiment: Compound was evaluated in vivo for antileukemic activity by calculating Percent increase in life span at dose of 2 mg/kg; type: functional; procedure, shortened: as §1

Which results are given for `CCOC(=O)Nc1cc2c(c(N)n1)N=C(c1ccccc1)[C@@H](C)N2`?
MI0.5 (L1210 [1]): 27 nM; ILS at 30 mg/kg (Mus musculus [2]): 88%

`CCOC(=O)Nc1cc2c(c(O)n1)N=C(c1ccccc1)C(C)N2` (stereo not given) was tested. Which IC50 (L1210 [3]) did it give?
Its IC50 is 4400 nM.

And the MI0.5 (L1210 [1])?
Its MI0.5 is 1800 nM.

What does the source list for `CCOC(=O)Nc1cc(N)c2c(n1)NC(C)C(c1ccccc1)=N2` (stereo not given)?
IC50 (L1210 [3]): 3900 nM; MI0.5 (L1210 [1]): 6700 nM; ILS at 75 mg/kg (Mus musculus [4]): 0%

How did the IC50 (L1210 [3]) turn out when `CCOC(=O)Nc1cc2c(cn1)N=C(c1ccccc1)C(C)N2` (stereo not given) was run?
Its IC50 is 17 nM.

What about the MI0.5 (L1210 [1]) of the same compound?
Its MI0.5 is 21 nM.

What about the ILS at 24 mg/kg (Mus musculus [5]) of the same compound?
The ILS at 24 mg/kg was 90%.

`CCOC(=O)Nc1cc2c(c(N)n1)N=C(c1ccccc1)CCN2` was tested. Which IC50 (L1210 [3]) did it give?
Its IC50 is 3.7 nM.

What about the ILS at 8 mg/kg (Mus musculus [6]) of the same compound?
Its ILS at 8 mg/kg is 35%.

With `COC(=O)Nc1nc(N)c2c(n1)NC(C)C(c1ccccc1)=N2` (stereo not given) as the compound, how does the IC50 (L1210 [3]) read?
Its IC50 is 1700 nM.

And the MI0.5 (L1210 [1])?
The MI0.5 was 3000 nM.

And the ILS at 200 mg/kg (Mus musculus [7])?
The ILS at 200 mg/kg was 0%.

Which results are given for `CCOC(=O)Nc1cc2c(cn1)NC(c1ccccc1)C(C)N2` (stereo not given)?
IC50 (L1210 [3]): 81 nM; MI0.5 (L1210 [1]): 161 nM; ILS at 70 mg/kg (Mus musculus [8]): 65%

Which MI0.5 (L1210 [1]) does the source give for `CCOC(=O)Nc1cc2c(c(N)n1)N=C(c1ccccc1)C(C)N2` (racemic) here?
Its MI0.5 is 0.58 nM.

And the ILS at 1 mg/kg (Mus musculus [9])?
Its ILS at 1 mg/kg is 71%.

Which MI0.5 (L1210 [1]) does the source give for `COc1cc2c(c(OC)c1OC)-c1ccc(OC)c(=O)cc1[C@@H](NC(C)=O)CC2` [COLCHICINE] here?
The MI0.5 was 21 nM.

Which MI0.5 (L1210 [1]) does the source give for `CCOC(=O)Nc1cc2c(c(N)n1)N=C(c1ccccc1)[C@H](C)N2` [MIVOBULIN] here?
The MI0.5 was 0.14 nM.

What about the ILS at 0.5 mg/kg (Mus musculus [10]) of the same compound?
Its ILS at 0.5 mg/kg is 64%.

`CC[C@]1(O)C[C@H]2CN(CCc3c([nH]c4ccccc34)[C@@](C(=O)OC)(c3cc4c(cc3OC)N(C=O)[C@H]3[C@@](O)(C(=O)OC)[C@H](OC(C)=O)[C@]5(CC)C=CCN6CC[C@]43[C@@H]65)C2)C1` [VINCRISTINE] was tested. Which MI0.5 (L1210 [1]) did it give?
Its MI0.5 is 11 nM.

What about the ILS at 2 mg/kg (Mus musculus [11]) of the same compound?
Its ILS at 2 mg/kg is 85%.
